Laboratory results from ChEMBL document CHEMBL1667749, “Design & synthesis of N'-[substituted] pyridine-4-carbohydrazides as potential anticonvulsant agents” (Eur J Med Chem, 2011).
Active and inactive are the calls of the source. The calls are words filed in the database; no cut-off is given here.

Tests used:
Mus musculus [1] = experiment: Anticonvulsant activity in albino CF-1 mouse assessed as protection against maximal electroshock-induced seizures at 300 mg/kg, ip after 2 hrs; type: functional, organism-based; set-up: dose 300 mg/kg
Outline: (§1)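 Male CF-1 mice (18–25 g), i.p. in 0.5% methyl cellulose at 30, 100 and 300 mg/kg; MES: 60 Hz, 50 mA, 0.2 s through tetracaine-primed corneal electrodes; protection = abolished hind limb tonic extension. Value given as minimum dose active in half or more of mice.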

Mus musculus [2] = experiment: Anticonvulsant activity in albino CF-1 mouse assessed as protection against maximal electroshock-induced seizures at 300 mg/kg, ip after 4 hrs; type: functional, organism-based; set-up: dose 300 mg/kg; outline: as §1
Mus musculus [3] = experiment: Anticonvulsant activity in albino CF-1 mouse assessed as protection against subcutaneous metrazol-induced seizures at 300 mg/kg, ip after 4 hrs; type: functional, organism-based; set-up: dose 300 mg/kg
Outline: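 Male CF-1 mice, i.p. at 30, 100, 300 mg/kg in 0.5% methyl cellulose; metrazol dose convulsing 97% of animals injected s.c. in midline neck fold, mice isolated and watched 30 min; protected if no 3–5 s clonic spasm episode of limbs, jaws or vibrissae.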

Mus musculus [4] = experiment: Anticonvulsant activity in albino CF-1 mouse assessed as protection against maximal electroshock-induced seizures at 300 mg/kg, ip after 0.5 hrs; type: functional, organism-based; set-up: dose 300 mg/kg; outline: as §1
Mus musculus [5] = experiment: Anticonvulsant activity in ip dosed albino CF-1 mouse assessed as dose required to protect against subcutaneous metrazol-induced seizures after 0.5 hrs; type: functional
Outline: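 Male albino CF-1 mice (18-25 g) received i.p. compound suspended in 0.5% methyl cellulose at 30, 100 and 300 mg/kg. Metrazol at a dose convulsing 97% of animals was given s.c. in the midline neck fold, and mice were observed 30 min in isolation. A clonic spasm of about 3-5 s was the end point. The value is the minimum dose protecting half or more of the mice.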

Mus musculus [6] = experiment: Neurotoxicity in albino CF-1 mouse assessed as motor impairment at 300 mg/kg, ip after 4 hrs by rotarod test; type: toxicity, organism-based; set-up: dose 300 mg/kg, route intraperitoneal; conditions: in vivo
Outline: (§2)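 Minimal motor impairment in male CF-1 mice by rotorod after i.p. dosing; toxic if animal falls off rotating rod 3 times within 1 min. Screen doses 30, 100, 300 mg/kg; quantitative TD50 (95% confidence interval) determined at time of peak effect.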

Mus musculus [7] = experiment: Neurotoxicity in albino CF-1 mouse assessed as motor impairment at 300 mg/kg, ip after 0.5 hrs by rotarod test; type: toxicity, organism-based; set-up: dose 300 mg/kg, route intraperitoneal; conditions: in vivo; outline: as §2

Question: With `CCCC(CCC)C(=O)[O-].[Na+]` [VALPROATE SODIUM] as the molecule, how does the Activity (Mus musculus [1]) read?
Answer: inactive

Question: What about the Activity (Mus musculus [2]) of the same molecule?
Answer: inactive

Question: What about the Activity (Mus musculus [3]) of the same molecule?
Answer: inactive

Question: And the Activity (Mus musculus [4])?
Answer: inactive

Question: What about the Activity (Mus musculus [5]) of the same molecule?
Answer: 300 mg/kg

Question: And the Activity (Mus musculus [6])?
Answer: Non-toxic

Question: What about the Activity (Mus musculus [7]) of the same molecule?
Answer: Non-toxic
